High-throughput results (PubChem)
The list is not random: actives were taken first. Their share in the collection is about 1.8%.
CHRM4 agonist – agonists of human muscarinic M4 receptor (CHRM4); P08173; CHO-K1 hM4/Gqi5, Fluo-8 calcium fluorescence; vehicle 0%, full acetylcholine response 100%; activation, % at 3 µM; 360,000 compounds, 0.14% hits;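 active means activation above the run mean over all test wells plus 3 SD, cut at about 32% in these data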;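 further: peak over basal fluorescence ratio per well then scaled between controls; 0% = DMSO wells and 100% = acetylcholine at EC100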
M4 PAM – CHRM4 positive allosteric modulation; 360,000 compounds, 0.4% hits; AID 624126; CHO-K1 hM4/Gqi5, Fluo-8 calcium fluorescence, ACh EC20; 0% = ACh EC20, 100% = maximal ACh; P08173; activation, % at 3 µM;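 active means activation above its plate's cutoff, the mean activation of sample wells plus 3 SD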
M5 ag – CHRM5 agonism in calcium assay; P08912; CHO-K1 hM5 cells, Fluo-8 calcium fluorescence; 0% DMSO wells, 100% maximal acetylcholine response; activation, % at 3 µM; 360,000 compounds, 0.19% hits; AID 624037;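 active means activation above the run's mean over test compounds plus 3 SD, cut at about 23% in these data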;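 further: signal is peak over basal fluorescence ratio across the kinetic read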
Target sequence (P08912 whole entry, looked up): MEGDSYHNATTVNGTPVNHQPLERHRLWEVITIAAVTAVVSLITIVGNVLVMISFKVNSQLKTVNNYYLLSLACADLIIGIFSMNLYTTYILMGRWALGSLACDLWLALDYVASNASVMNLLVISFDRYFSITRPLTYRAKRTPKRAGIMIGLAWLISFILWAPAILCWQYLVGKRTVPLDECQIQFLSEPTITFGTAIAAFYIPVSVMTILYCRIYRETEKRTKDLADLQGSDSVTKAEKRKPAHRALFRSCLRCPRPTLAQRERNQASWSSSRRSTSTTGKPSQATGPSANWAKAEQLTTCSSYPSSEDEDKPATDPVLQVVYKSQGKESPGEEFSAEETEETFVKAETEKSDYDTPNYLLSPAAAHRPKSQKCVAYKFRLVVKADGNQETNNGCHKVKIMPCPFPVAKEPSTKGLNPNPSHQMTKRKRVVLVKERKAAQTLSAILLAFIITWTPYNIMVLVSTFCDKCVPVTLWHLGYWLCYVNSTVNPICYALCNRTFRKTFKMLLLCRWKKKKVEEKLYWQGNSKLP
CHRM5 antagonist – CHRM5 antagonism in calcium assay. 360,000 compounds, 0.59% hits. inhibition, % at 3 µM. CHO-hM5 cells, Fluo-8 calcium fluorescence, ACh EC80;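 active means inhibition above a per-plate cutoff, the mean of that plate's test compounds plus 3 SD, cut at about 27% in these data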;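 further: 0% = acetylcholine EC80 with DMSO and 100% = DMSO without agonist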
CHRM4 antagonist – CHRM4 antagonism in calcium assay. CHO-hM4 cells, ACh EC80, Fluo-8 calcium fluorescence. inhibition, % at 3 µM. 360,000 compounds, 0.73% hits. AID 624125;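 active means inhibition above its plate's cutoff, the mean inhibition of sample wells plus 3 SD, cut at about 27% in these data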;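 further: 0% = acetylcholine EC80 with DMSO and 100% = DMSO without agonist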
M5 PAM – positive allosteric modulators of human muscarinic M5 receptor; P08912; CHO-K1 hM5, Fluo-8 calcium, ACh EC20 PAM; 0% = ACh EC20, 100% = ACh EC100; activation, % at 3 µM; 360,000 compounds, 0.3% hits;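 active means activation above the run cutoff, the mean activation of all test compounds plus 3 SD, cut at about 18% in these data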
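Assay system: CHO-K1 hM5 cells. Also added: acetylcholine at EC20 concentration, added after compound. Dosing: 3 µM, single dose. Times: compound preincubation 140 s before EC20 acetylcholine addition. Signal: Fluo-8 calcium fluorescence. Measure: % activation relative to EC20 and EC100 ACh responses. Repeats: singlicate, one well per test compound.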
* = called active by the depositor.

SMILES	CHRM4 agonist	M4 PAM	M5 ag	CHRM5 antagonist	CHRM4 antagonist	M5 PAM
COc1ccc(COC[C@H](C)[C@H](O)[C@@H](C)[C@H]2OC(=O)[C@@H]2C)cc1	4	5	1	5	0	0
CCOC(=O)[C@]12CCC=C1N(Cc1ccco1)C(=O)[C@H](CC(=O)NCc1cccs1)C2	1	-2	2	0	-2	1
CC(=O)SC1CC(=O)C=C2CCC3C4CCC(=O)OC4(C)CCC3C21C (stereo not given)	-1	-1	-2	4	9	0
CC1CC(C)CN(C(=O)c2cc(-c3ccncc3)nc3ccccc23)C1 (stereo not given)	2	6	-4	1	2	3
COc1ccccc1NC(=O)C1CCCN(c2nc(C)cc(C)n2)C1 (stereo not given)	-1	17*	-4	8	-4	-7
CCOc1cc(/C=C2/SC(=S)N(Cc3ccccc3)C2=O)ccc1O	26	-6	42*	26	26	-1
O=[N+]([O-])c1ccc(CN2CCSCC2)cc1	1	4	2	-11	-12	22*
COc1ccc(-c2nc(C(=O)O)cs2)cc1OC	2	7	3	-15	-19	26*
CC(=O)c1cccc(NC(=O)c2cc(-c3cccs3)on2)c1	1	16*	-2	-7	-25	2
O=C(CSc1nc(O)cc(=O)[nH]1)N1CCOCC1	-1	-1	-2	8	-8	1
Cc1csc(NC(=O)c2ccc(S(=O)(=O)N3CCN(C)CC3)cc2)n1	2	8	1	-6	-3	8
Cc1ccccc1N=C(c1ccccc1)C1C(=O)c2ccccc2C1=O	0	-4	-1	8	0	-12
OC(CCCN1CCCCC1)(c1ccccc1)c1ccc(C(F)(F)F)cc1 (stereo not given)	5	-11	-12	13	50*	-31
COc1ccc(NC(=O)c2ccccc2N2C(=O)C3C4C=CC(C5CC45)C3C2=O)c(OC)c1 (stereo not given)	5	15*	0	4	-9	11
COc1ccccc1N1CCN(c2nc(-c3ccccc3)cc(C(F)(F)F)n2)CC1	1	10	-1	-20	-4	27*
CCc1nnc(NC(=O)CSc2nc3ccccc3o2)s1	1	8	-1	6	-8	-5
CS(=O)(=O)NCCNc1ccc(Cl)cc1[N+](=O)[O-]	13	-12	3	9	5	-13
Clc1ccc2nnc(Cl)n2n1	2	19*	-2	0	-15	4
C[C@H]1CN([C@@H](C)CO)C(=O)Cc2cc(NC(=O)CCC(F)(F)F)ccc2O[C@H]1CN(C)S(=O)(=O)c1ccc(Cl)cc1	1	-15	-6	-3	36*	6
CCN(CC(=O)NC(=O)NCc1ccccc1)Cc1ccccc1	1	2	-4	-2	1	0
CNC[C@@H]1Oc2cc(Br)ccc2S(=O)(=O)N([C@@H](C)CO)C[C@@H]1C	1	-13	0	0	48*	1
C[C@@H]1CC2=C(C(=O)OC(C)(C)O2)[C@H](c2ccc(Cl)cc2)O1	-2	3	1	-4	4	15
Cc1ccc2[nH]c(-c3ccccc3)c(CN3CCCC3)c(=O)c2c1	0	13	-3	-14	-11	20*
COc1ccccc1-c1nnc(Nc2nc3c(OC)cccc3s2)o1	3	-6	1	24	35*	-3
O=C(c1cccc(Oc2ccc([N+](=O)[O-])cc2Cl)c1)N1CCOCC1	1	-4	-2	27*	3	-12
SMILES	CHRM4 agonist	M4 PAM	M5 ag	CHRM5 antagonist	CHRM4 antagonist	M5 PAM
COc1cc(C2c3cc4c(cc3OC(NCCc3ccccc3)C2C)OCO4)cc(OC)c1OC (stereo not given)	0	-2	8	11	1	-4
CC1=C(C(=O)NCc2ccco2)C2(CCC(C)CC2)OC1=O (stereo not given)	1	1	2	-4	-11	1
CCCOc1ccc(C(=O)NNC(=S)NC(=O)c2cccs2)cc1	110*	-16	72*	42*	63*	-17
O=C(CCNS(=O)(=O)c1ccccc1)NNC(=O)c1cccc(Cl)c1	1	18	6	3	-2	4
CCOc1cc(Br)cc(/C=N/NC(=O)c2cccnc2)c1O	3	-1	-2	15	-2	0
CCc1ccc(N2CC(C(=O)N3CCN(c4ccccn4)CC3)CC2=O)cc1 (stereo not given)	1	26*	3	0	-24	0
O=C(O)c1ccc(Cl)c(NC(=O)C2CCN(S(=O)(=O)c3cccs3)CC2)c1	0	5	0	-5	-10	2
NC(=O)c1ccccc1N/C=C/C(=O)c1ccc(Cl)cc1Cl	0	5	-4	-10	-18	47*
COCC1CCCN(Cc2nc(C(c3ccccc3)c3ccccc3)no2)C1 (stereo not given)	-1	-4	-9	1	-11	1
Cc1noc(C)c1COc1ccc(C(=O)OC(C)C(=O)Nc2ccc(S(=O)(=O)N3CCOCC3)cc2)cc1 (stereo not given)	1	-3	-2	-4	10	3
CC(=O)Nc1ccc(Sc2ncccc2C(=O)Nc2ccc(F)cc2)cn1	94*	-26	50*	15	26	-14
CCOC(=O)C1(Cc2cccc(Cl)c2)CCCN(C(=O)CCOC)C1 (stereo not given)	2	24*	1	-10	-15	6
Cc1ccccc1NC(=O)CSc1nnnn1C	0	5	-2	1	-4	1
CCN(C(=O)CSc1nnnn1-c1ccc(Cl)cc1)C1CCS(=O)(=O)C1 (stereo not given)	2	16	2	-3	-20	1
CCOC(=O)c1cnc2ccccc2c1NCCO	0	5	-12	0	0	-10
COc1ccccc1NC(=O)COC(=O)c1ccc2ccccc2n1	4	4	0	16	2	-10
C[N+](C)(C)c1ccc(/C=N/Nc2nc(Cl)c(C#N)c(Cl)c2Cl)cc1	3	-1	32*	-4	1	-5
O=C(Nc1ccccc1)OCCN1CCOCC1	0	2	2	12	1	-1
COc1ccc(Nc2nc(-c3cccs3)nc3ccccc23)cc1S(=O)(=O)N1CCOCC1	17	-30	-4	10	29*	-24
CC1(C)C(=O)Nc2ccccc2N1C(=O)COC(=O)CNS(=O)(=O)c1ccc(Br)cc1Cl	4	-3	0	4	3	-8
